Here are results for 48 compounds from ChEMBL document CHEMBL5131565, “Structure-Guided Optimization of Small-Molecule Folate Uptake Inhibitors Targeting the Energy-Coupling Factor Transporters” (J Med Chem, 2022).

Values after ≈ are worked out from the molar mass of the structure shown. Bounds are passed on as bounds.

Data set [1] has as its target T1, Energy-coupling factor transporter transmembrane protein EcfT (Lactobacillus casei) (UniProt A0A510WMC0).
T1 sequence (whole entry): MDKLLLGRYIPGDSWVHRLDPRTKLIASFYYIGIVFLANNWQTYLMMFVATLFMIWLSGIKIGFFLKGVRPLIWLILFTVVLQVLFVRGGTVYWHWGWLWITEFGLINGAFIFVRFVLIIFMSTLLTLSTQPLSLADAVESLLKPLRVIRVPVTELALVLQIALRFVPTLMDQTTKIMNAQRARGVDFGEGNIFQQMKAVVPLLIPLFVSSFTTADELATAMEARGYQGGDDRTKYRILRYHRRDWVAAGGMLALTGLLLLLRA
In words: Inhibition of Lactobacillus casei ECF-FolT assessed as inhibition of radiolabelled folic acid uptake at 50 uM pre-incubated for 10 mins followed tritium labeled folic acid addition measured after 30 mins by liquid scintillation analysis relative to control. As to conditions: Lacticaseibacillus casei, time 40.0 min. A digest of the protocol: (§1)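 Whole-cell *L. casei* assay of ECF-FolT-mediated folate uptake. Compounds were first tested at 50 μM and reported as % inhibition. IC50 was determined for those giving more than 70% inhibition at 50 μM. Data come from two independent experiments, each run in duplicate.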

Data set [2] has as its target T2, Energy-coupling factor transporter transmembrane protein EcfT (Lactobacillus casei, UniProt A0A510WMC0).
T2 sequence (A0A510WMC0 whole entry): T1 sequence (whole entry)
In words: Inhibition of Lactobacillus casei ECF-FolT assessed as inhibition of radiolabelled folic acid uptake pre-incubated for 10 mins followed tritium labeled folic acid addition measured after 30 mins by liquid scintillation analysis. On the set-up: species or system Lacticaseibacillus casei. Summed up:
as §1

Another data set concerns HepG2. In words: Cytotoxicity against human HepG2 cells assessed as reduction in cell viability measured after 48 hrs by MTT assay. The data set is classed as toxicity, cell-based. (Tetrazolium assays rely on reduction of a dye to a coloured formazan, in cell work by metabolically active cells.)
Another data set has as its system HEK293. In words: Cytotoxicity against HEK293 cells assessed as reduction in cell viability measured after 48 hrs by MTT assay. The data set is classed as toxicity, cell-based, Homo sapiens.
Another data set has as its system A549. In words: Cytotoxicity against human A549 cells assessed as reduction in cell viability measured after 48 hrs by MTT assay. The data set is classed as toxicity, cell-based.
Data set [3] relates to Streptococcus pneumoniae. In words: Antibacterial activity against penicillin-resistant Streptococcus pneumoniae DSM-11865 measured after 24 hrs by CLSI protocol based microbroth dilution method. The data set is classed as functional.
Data set [4] deals with Enterococcus faecium. In words: Antibacterial activity against Enterococcus faecium DSM-20477 measured after 24 hrs by CLSI protocol based microbroth dilution method. The data set is classed as functional. Background: Broth dilution looks for growth in wells or tubes with falling amounts of substance.
The test system of data set [5] is Streptococcus pneumoniae. In words: Antibacterial activity against Streptococcus pneumoniae DSM-20566 measured after 24 hrs by CLSI protocol based microbroth dilution method. The data set is classed as functional.
Data set [6] deals with Enterococcus faecium. In words: Antibacterial activity against vancomycin-resistant Enterococcus faecium DSM-17050 measured after 24 hrs by CLSI protocol based microbroth dilution method. The data set is classed as functional.
Data set [7] is described as follows: Kinetic solubility of the compound. As to conditions: read-out: Kinetic_solubility. The data set is classed as physicochemical.
A further data set concerns Staphylococcus aureus. In words: Antibacterial activity against Staphylococcus aureus Newman measured after 24 hrs by CLSI protocol based microbroth dilution method. The data set is classed as functional.

For orientation: inhibition means the share of the control response that was lost under treatment. Consider `CCCCCCNC(=O)Nc1cc(-c2cccc(C(F)(F)F)c2)sc1C(=O)O`, for which, in data set [1], the inhibition was 52.3%.

Consider `CCCCNC(=O)Nc1cc(-c2ccc(Cl)c(Cl)c2)sc1C(=O)O`, for which, in data set [1], the inhibition was determined as 61.9%.

Usually IC50 stands for the concentration that inhibits the measured activity by half. For `CCN(Cc1ccccc1)C(=O)Nc1cc(-c2ccc(Cl)c(Cl)c2)sc1C(=O)O`, in data set [1], the inhibition was found to be 89.4%. Also, the IC50 in data set [2] was 11.4 µM.

As usually defined, the MIC is the lowest concentration found to suppress growth. Read a low MIC as inhibition by little substance. As for `CCCCN(C(=O)Nc1c(-c2ccc(Oc3ccccc3)cc2)csc1C(=O)O)c1ccccc1`, the IC50 with HepG2 came out at 57 µM; in the data set with HEK293, 25.5 µM; with A549 it was 49.3 µM; in data set [2], 3.9 µM. For the same compound, the MIC turned out to be 16 µM (≈ 7.79 µg/mL) against Streptococcus pneumoniae [3]; 16 µM (≈ 7.79 µg/mL) with Enterococcus faecium [4]; 4 µM (≈ 1.95 µg/mL) in the data set with Streptococcus pneumoniae [5]; 8 µM (≈ 3.89 µg/mL) against Enterococcus faecium [6]; 16 µM (≈ 7.79 µg/mL) against Staphylococcus aureus. For the same compound, in data set [1], the inhibition is 100%. In addition, the solubility kinetic in data set [7] is more than 200 µM.

As for `CCN(Cc1ccccc1)C(=O)Nc1cc(-c2ccc(OC(F)(F)F)cc2)sc1C(=O)O`, in data set [1], the inhibition was found to be 67.2%.

Consider `O=C(Nc1ccccc1)Nc1cc(-c2ccc(Cl)c(Cl)c2)sc1C(=O)O`, for which the inhibition in data set [1] came to 86.8%. Moreover, the IC50 in data set [2] was determined as 14.4 µM.

For `COc1ccc(CNC(=O)Nc2cc(-c3ccc(Cl)c(Cl)c3)sc2C(=O)O)cc1`, in [1], the inhibition was determined as 54.3%.

With `O=C(O)CCCNC(=O)Nc1cc(-c2ccc(Cl)c(Cl)c2)sc1C(=O)O`, the inhibition in [1] turned out to be 0.2%.

For `CCCCCCNC(=O)Nc1c(-c2ccc(Cl)c(Cl)c2)csc1C(=O)O`, the inhibition in data set [1] was 90.6%. Besides, in data set [2], the IC50 was 6 µM.

Take `O=C(NCc1ccncc1)Nc1cc(-c2ccc(Cl)c(Cl)c2)sc1C(=O)O`: the inhibition in data set [1] was 54%.

Consider `O=C(O)c1sc(-c2ccc(Cl)c(Cl)c2)cc1NC(=O)N(Cc1ccccc1)Cc1ccccc1`, for which the inhibition in [1] came out at 85.1%. The IC50 in data set [2] was determined as 24 µM.

As to `CCCCCCNc1c(-c2ccc(Cl)c(Cl)c2)csc1C(=O)O`, the inhibition in data set [1] was 95.2%.

As to `CCN(Cc1ccccc1)C(=O)Nc1cc(-c2ccc(C#N)cc2)sc1C(=O)O`, the inhibition in [1] was found to be 18.3%.

Consider `O=C(O)c1sc(-c2ccc(Cl)c(Cl)c2)cc1NC(=O)N(Cc1ccccc1)c1ccccc1`, for which, in data set [1], the inhibition was determined as 91.3%. In addition, the IC50 in data set [2] stood at 2.94 µM.

In the case of `CCN(Cc1ccccc1)C(=O)Nc1cc(-c2ccc(Br)cc2)sc1C(=O)O`, the inhibition in data set [1] amounted to 52.3%.

Regarding `CCCCC(=O)Nc1c(-c2ccc(Cl)c(Cl)c2)csc1C(=O)O`, in data set [1], the inhibition was found to be 31.8%.

For `Nc1c(-c2ccc(Cl)c(Cl)c2)csc1C(=O)O`, in data set [1], the inhibition is less than 10%.

On to `CCCCCCNC(=O)Nc1cc(-c2ccc(Cl)c(C(F)(F)F)c2)sc1C(=O)O`, for which the inhibition in data set [1] was 59%.

Turning to `CCCCN(CCc1ccccc1)C(=O)Nc1cc(-c2ccc(Cl)c(Cl)c2)sc1C(=O)O`, the inhibition in data set [1] was found to be 57.8%.

With `CCCCN(Cc1ccccc1)C(=O)Nc1cc(-c2ccc(Cl)c(Cl)c2)sc1C(=O)O`, the inhibition in data set [1] is 42.5%.

Turning to `CCCCCCNC(=O)Nc1cc(-c2cccc(Cl)c2)sc1C(=O)O`, the inhibition in data set [1] is 36.2%.

`CCCCN(C(=O)Nc1cc(-c2ccc(Cl)c(Cl)c2)sc1C(=O)O)c1ccccc1`: the IC50 in the data set with HepG2 was 95.6 µM; in the data set on HEK293, 52.5 µM; in the data set on A549, more than 100 µM; in [2], 2.35 µM. Further, the MIC was found to be 0.5 µM (≈ 0.232 µg/mL) in the data set with Streptococcus pneumoniae [3]; 8 µM (≈ 3.71 µg/mL) against Enterococcus faecium [4]; 2 µM (≈ 0.927 µg/mL) with Streptococcus pneumoniae [5]; 2 µM (≈ 0.927 µg/mL) against Enterococcus faecium [6]; 23 µM (≈ 10.7 µg/mL) against Staphylococcus aureus. Further, the inhibition in data set [1] came out at 99.6%. In addition, the solubility kinetic in [7] was 107 µM (≈ 49.4 µg/mL).

Regarding `CN(C(=O)Nc1cc(-c2ccc(Cl)c(Cl)c2)sc1C(=O)O)c1ccccc1`, the inhibition in data set [1] was 71.5%. Moreover, the IC50 in data set [2] came out at 23 µM.

As for `CCCCCCNC(=O)Nc1cc(-c2cc(Cl)ccc2Cl)sc1C(=O)O`, the inhibition in data set [1] was found to be 93.4%. The concentration for half-maximal inhibition (IC50) in [2] came out at 21.8 µM.

Turning to `CCN(Cc1ccccc1)C(=O)Nc1cc(-c2ccc(C)cc2)sc1C(=O)O`, the inhibition in data set [1] was determined as 38.9%.

For `CC(C)NC(=O)Nc1cc(-c2ccc(Cl)c(Cl)c2)sc1C(=O)O`, the inhibition in [1] was 39.3%.

Turning to `CCCCCCNC(=O)Nc1cc(-c2ccc(OC)cc2)sc1C(=O)O`, in data set [1], the inhibition was determined as 12.1%.

On to `CCCCCCNC(=O)Nc1ccsc1C(=O)O`, for which the inhibition in data set [1] is less than 10%.

For the compound `CCCCCCNC(=O)Nc1cc(-c2ccc(C(F)(F)F)cc2)sc1C(=O)O`, the inhibition in data set [1] was 27.1%.

For `CCN(Cc1ccccc1)C(=O)Nc1cc(-c2cc(Cl)cc(Cl)c2)sc1C(=O)O`, the inhibition in [1] came out at 22%.

In the case of `NC(=O)Nc1cc(-c2ccc(Cl)c(Cl)c2)sc1C(=O)O`, in [1], the inhibition is 42.4%.

Turning to `O=C(NCCc1ccccc1)Nc1cc(-c2ccc(Cl)c(Cl)c2)sc1C(=O)O`, the inhibition in data set [1] was 91.7%. The IC50 in [2] was 15.3 µM.

Consider `CN(Cc1ccccc1)C(=O)Nc1cc(-c2ccc(Cl)c(Cl)c2)sc1C(=O)O`, for which the inhibition in data set [1] was 86.9%. In addition, the IC50 in data set [2] is 10 µM.

With `CCCCCCNC(=O)Nc1cc(-c2ccc(Cl)c(Cl)c2)sc1C(=O)O`, the inhibition in data set [1] was determined as 72.2%. Further, the IC50 in data set [2] was found to be 28.5 µM.

With `CCN(Cc1ccccc1)C(=O)Nc1cc(-c2ccc(Oc3ccccc3)cc2)sc1C(=O)O`, in [1], the inhibition was determined as 97%. Moreover, the IC50 in data set [2] came to 10.1 µM.

In the case of `CCCCCCNC(=O)Nc1cc(-c2ccc(Cl)cc2Cl)sc1C(=O)O`, in data set [1], the inhibition came out at 67.9%.

Consider `CCCCN(C(=O)Nc1c(-c2cc(Cl)ccc2Cl)csc1C(=O)O)c1ccccc1`, for which the inhibition in [1] stood at 73.4%. In addition, in [2], the IC50 amounted to 17 µM.

As for `CCCCCCNC(=O)Nc1cc(-c2ccc(Cl)cc2)sc1C(=O)O`, the inhibition in data set [1] worked out at 27.2%.

Consider `CCN(C(=O)Nc1cc(-c2ccc(Cl)c(Cl)c2)sc1C(=O)O)c1ccccc1`, for which, in data set [1], the inhibition amounted to 83.2%. The IC50 in data set [2] worked out at 10.5 µM.

As for `CCCCCCNC(=O)Nc1scc(-c2ccc(Cl)c(Cl)c2)c1C(=O)O`, the inhibition in data set [1] is 87.5%. Further, the concentration for half-maximal inhibition (IC50) in data set [2] was 18.5 µM.

For `CCCCCCNC(=O)Nc1sc(-c2ccc(Cl)c(Cl)c2)cc1C(=O)O`, in data set [1], the inhibition turned out to be 17.9%.

As for `O=C(NCc1ccccn1)Nc1cc(-c2ccc(Cl)c(Cl)c2)sc1C(=O)O`, in data set [1], the inhibition amounted to 59%.

For the compound `CCCCCCNC(=O)Nc1cc(-c2ccccc2)sc1C(=O)O`, in [1], the inhibition amounted to 25.1%.

As to `O=C(NCc1cccnc1)Nc1cc(-c2ccc(Cl)c(Cl)c2)sc1C(=O)O`, the inhibition in [1] was found to be 58%.

`CCCCCCNC(=O)Nc1cc(-c2ccc([N+](=O)[O-])cc2)sc1C(=O)O`: in [1], the inhibition stood at 82.1%. Besides, in data set [2], the IC50 stood at 25.1 µM.

As for `O=C(NCc1ccccc1)Nc1cc(-c2ccc(Cl)c(Cl)c2)sc1C(=O)O`, the inhibition in data set [1] stood at 71.1%. Moreover, in [2], the IC50 came to 17.8 µM.

In the case of `CCCCCCNC(=O)Nc1cc(-c2cccc([N+](=O)[O-])c2)sc1C(=O)O`, the inhibition in data set [1] is 65.3%. The IC50 in data set [2] turned out to be 43.3 µM.

As to `CCCCCCNC(=O)Nc1c(C(=O)O)cccc1-c1ccc(Cl)c(Cl)c1`, the inhibition in [1] came to 65.4%.
